Screens from PubChem.
In the library only some 3.8% were active in any assay of this set; here they are far more common.
NPY1 pot ag – human NPY-Y1 potentiation or agonism, primary screen; NPY-Y1 expressing cells, potentiator/agonist activation; activation, % at 3.6 µM; hit rate 0.37% among 220,000; AID 1304; in the data active = activation above about 33%, passing the limit was not always enough;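 note: cells stimulated with NPY at EC10 then isoproterenol at EC100; 0% = low agonist plus stimulus and 100% = saturating agonist plus stimulus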
Target sequence (P25929 whole entry, looked up): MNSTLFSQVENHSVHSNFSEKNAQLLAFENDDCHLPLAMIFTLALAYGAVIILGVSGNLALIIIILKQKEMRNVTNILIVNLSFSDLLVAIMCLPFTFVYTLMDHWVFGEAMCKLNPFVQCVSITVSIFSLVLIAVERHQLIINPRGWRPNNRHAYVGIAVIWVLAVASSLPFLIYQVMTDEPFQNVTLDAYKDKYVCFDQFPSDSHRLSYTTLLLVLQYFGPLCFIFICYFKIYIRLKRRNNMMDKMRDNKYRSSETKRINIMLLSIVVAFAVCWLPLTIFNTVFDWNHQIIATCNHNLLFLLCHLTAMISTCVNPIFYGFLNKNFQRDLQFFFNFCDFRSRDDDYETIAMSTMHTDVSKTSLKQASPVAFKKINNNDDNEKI
NPY Y2 blocker – blocks the human neuropeptide Y Y2 receptor. P49146. NPY-Y2 expressing cells, antagonist mode. inhibition, % at 2.7 µM. hit rate 0.99% among 140,000. AID 793; in the data active = inhibition above about 17%;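 note: 0% = vehicle with agonist challenge and 100% = reference antagonist with challenge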
NPY2 pot ag – potentiates or activates human NPY-Y2 receptor. P49146. cells expressing NPY-Y2, potentiator/agonist read-out. activation, % at 3.6 µM. hit rate 0.45% among 220,000. AID 1359; in the data active = activation above about 27%;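 note: cells stimulated with NPY near EC25 plus isoproterenol at EC100; 0% = vehicle plus submaximal agonist and 100% = vehicle plus saturating agonist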
RAM inhibit – blocks the yeast RAM network. S. cerevisiae dse1pr::URA3 reporter, 5-FOA growth OD615, 2 d; analog-sensitive cbk1-as2 kinase mutant strain. inhibition, % at 50 µM. hit rate 1.8% among 190,000. AID 868;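 active = inhibition above a set limit, 3 SD over mean compound inhibition, cut at about 8.4% in these data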;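 note: 0% = DMSO-only wells with no growth and 100% = 10 µM 1-NA-PP1 full growth; inhibition rescues growth on 5-FOA so higher OD means more RAM inhibition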
NPY Y1 blocker – NPY-Y1 (human) receptor antagonism | P25929 | HEK293-CNG Y1 cells, membrane potential fluorescence; NPY at EC95, then isoproterenol | inhibition, % at 3.6 µM | hit rate 1% among 200,000 | AID 1040;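 active = inhibition above the campaign mean inhibition of all tested compounds plus 3 SD, cut at about 20% in these data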;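 note: 0% = DMSO wells given NPY plus isoproterenol and 100% = isoproterenol alone without NPY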
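Material: HEK293 cells with Y1 receptor plus CNG channel; times: compound incubation 1 h at room temperature, readout 45 min post-stimulation; signal: fluorescence, membrane potential probe; read-out basis: fluorescence ratio normalized to % inhibition between controls; benchmarks: full-block control isoproterenol-only wells, zero-block control NPY plus isoproterenol wells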
INS promoter inh – TRM-6 insulin promoter activity inhibition. TRM-6 cells, insulin promoter-eGFP reporter, imaging; reporter expression induced with tamoxifen. inhibition, % at 2 µM. AID 1273. hit rate 0.9% among 130,000;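 active = inhibition above the mean plus 3 SD, with well images judged a real hit on visual review, cut at about 60% in these data, passing the limit was not always enough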
Numbers without * were called inactive; nt = not tested or not shown.

SMILES	NPY1 pot ag	NPY Y2 blocker	NPY2 pot ag	RAM inhibit	NPY Y1 blocker	INS promoter inh
C=CCN1C(=O)C(Cc2ccc(SC(F)F)cc2)SC1=Nc1ccc(C(=O)O)cc1 (stereo not given)	13.0	nt	7.9	8.7*	-0.3	nt
CC(C)(C)N(NC(=O)c1ccccc1)C(=O)c1cccc(C(=O)N(NC(=O)c2ccccc2)C(C)(C)C)c1	-24.0	20.5*	-16.3	5.0	40.9*	nt
CC(=O)O/N=C1\C(=O)N(Cc2ccc(C)cc2)c2ccccc21	6.8	nt	-9.3	-2.3	0.6	0.0
CCN(CC(=O)NCCC1=CCCCC1)S(=O)(=O)c1ccccc1	9.2	nt	-2.8	nt	nt	nt
Cc1ccccc1N1CCN(CCCN2C(=O)CC(=C(c3ccccc3)c3ccccc3)C2=O)CC1	105.3*	4.3	99.1*	0.9	-19.3	0.0
COc1cc(/C=C/C(=O)CC(=O)/C=C/c2ccc(O)c(OC)c2)ccc1O	29.9	-1.8	19.6	8.7*	-1.5	-50.0
CC(C)c1ccc(/C=N/n2cnnc2)cc1	-2.1	nt	5.0	nt	nt	nt
CCCOc1ccc(C(=O)Nc2ccccc2[N+](=O)[O-])cc1	-32.5	8.0	5.3	nt	12.7	-7.4
O=[N+]([O-])c1ccc(Cl)cc1N1CCCCC1	-3.0	nt	-2.8	3.4	4.1	nt
CC1=C(C(=O)N2CCCCC2)C(c2cccs2)C2=C(CCCC2=O)N1 (stereo not given)	-10.5	22.0*	12.7	0.4	3.7	-13.5
Cc1ccc(C(=O)Nc2cccc(C(=O)O)c2)cc1	-12.6	2.8	-8.5	4.8	1.8	-6.8
COc1ccc(C(NC(=O)c2ccccc2F)NC(=O)c2ccccc2F)cc1	-9.1	2.9	2.1	3.0	-3.3	nt
CC(=O)Nc1nnc(-c2c(-c3ccccc3Cl)noc2C)o1	4.9	nt	-2.8	nt	nt	nt
CCOC(=O)C1=C(CSc2nc(-c3ccccc3)ccc2C#N)OC(N)=C(C#N)C1c1ccccc1 (stereo not given)	3.9	5.5	-4.4	8.6*	9.0	-168.6
CCC(C(=O)OCC(=O)Nc1ccc(SC(F)F)cc1)c1ccccc1 (stereo not given)	8.5	-0.4	-0.1	8.4*	-6.9	nt
O=C(NCc1cccs1)C1CCCN1C(=O)Nc1ccc(Cl)cc1 (stereo not given)	-9.0	nt	-11.7	0.1	4.8	nt
Cc1ccccc1NC(=O)C1CCCN1S(=O)(=O)c1cccc2cccnc12 (stereo not given)	8.8	2.2	3.9	0.5	5.2	nt
N#CN=C1CCCCCN1CC(N)=O	19.3	0.3	15.5	2.8	-4.9	24.2
CC(C)c1ccc(N(CC(=O)NCc2ccc(F)cc2)C(=O)c2csnn2)cc1	19.4	nt	0.7	1.1	1.4	nt
Cn1nnnc1SCC(=O)c1ccc(Br)s1	25.5	-0.6	2.9	2.1	2.8	-8.8
Cc1ccc(S(=O)(=O)NCC(=O)NCC(=O)OCC(=O)N2CC(=O)Nc3ccccc32)cc1C	-2.7	nt	-2.6	0.5	5.8	66.7
COc1cc(CC(=O)OCC(=O)Nc2ccc(Cl)c(S(=O)(=O)N(C)C)c2)cc(OC)c1OC	5.1	nt	5.5	nt	nt	nt
CC(=O)Oc1ccc2c(c1)Oc1cc(OC(C)=O)ccc1C21OC(=O)c2ccccc21	-21.4	79.1*	17.4	1.6	32.1*	nt
Cc1ccc(OCC(=O)O)c(-n2nc3ccccc3n2)c1	-23.4	1.6	-14.9	0.3	7.4	11.4
COc1cc(OC)cc(C(=O)N[C@H](C(=O)OCC(=O)Nc2ccc(F)c(F)c2)C(C)C)c1	20.2	8.6	4.9	8.6*	8.2	-6.7
SMILES	NPY1 pot ag	NPY Y2 blocker	NPY2 pot ag	RAM inhibit	NPY Y1 blocker	INS promoter inh
O=C(Nc1ccc(Cl)cc1)Nc1cc(S(=O)(=O)N2CCOCC2)ccc1N1CCCC1	-26.7	0.8	16.2	9.3*	5.0	7.1
CCOc1ccc(-c2cc(C(=O)Nc3ccc4c(c3)OCCO4)c3ccccc3n2)cc1	-8.0	7.6	-12.4	2.5	27.4*	nt
COc1ccc(OC)c(C(C)NC(=O)Nc2ccccc2)c1 (stereo not given)	-9.6	nt	-0.7	1.1	0.8	5.0
CCSC1=N/C(=C\c2ccccc2)C(=O)N1c1ccc(OC)cc1	9.6	nt	8.6	10.2*	4.2	33.3
O=C(NCCC1=CCCCC1)C(c1ccccc1)c1ccccc1	-7.8	11.8	5.4	1.6	27.7*	6.7
Cc1ccc(C(=O)N2CCCC2)cc1S(=O)(=O)Nc1ccccc1	-3.4	4.5	-1.6	0.3	0.2	34.3
CCN1C(=O)CSc2ccc(C(=O)NC3CCCCC3)cc21	-2.4	4.1	-2.5	8.7*	0.0	nt
